# Laboratory results as given in ChEMBL document CHEMBL4002570, “Synthesis and cytostatic properties of polyfunctionalized furanoallocolchicinoids” (Eur J Med Chem, 2017).
# Activity calls are given as the source filed them.
# How the values were obtained:
# [1] = system: COLO357; assay: Cytotoxicity against 2D culture of human Colo-357 cells measured after 72 hrs by MTT assay; assay type: functional, cell-based; details: COLO357, 72 h
# How it was run: (§1)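 Cells (tumor lines and HaCaT in DMEM with 10% FCS; bone-marrow MSC at passages 2-6) seeded at 3x10⁵ cells/mL 24 h before and allowed to adhere. Compounds dissolved in DMSO (20 mM stock), diluted 20 µM to 0.1 nM, exposed 72 h. MTT added for the last 6 h, formazan dissolved in DMSO, OD read at 540 nm. IC50 taken from titration curves.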
# [2] = system: A549; assay: Cytotoxicity against 2D culture of human A549 cells measured after 72 hrs by MTT assay; assay type: functional, cell-based; details: A549, 72 h; how it was run: as §1
# [3] = system: PANC-1; assay: Cytotoxicity against 2D culture of human PANC1 cells measured after 72 hrs by MTT assay; assay type: functional, cell-based; details: PANC-1, 72 h; how it was run: as §1
# [4] = system: MIA PaCa-2; assay: Cytotoxicity against 2D culture of human MIAPaCa2 cells measured after 72 hrs by MTT assay; assay type: functional, cell-based; details: MIA PaCa-2, 72 h; how it was run: as §1
# [5] = system: BXPC-3; assay: Cytotoxicity against 2D culture of human BxPC3 cells measured after 72 hrs by MTT assay; assay type: functional, cell-based; details: BXPC-3, 72 h; how it was run: as §1
# [6] = system: MIA PaCa-2; assay: Induction of lysosomal membrane hyperpolarization in 3D culture of human MIAPaCa2 cells at 1 uM measured after 48 hrs by LysoTrackRed dye based flow cytometry; assay type: functional, cell-based
# How it was run: (§2)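 Spheroids on polyHEMA exposed to 1 µM for 48 h, trypsinized. Live cells stained for 1 h with DiOC₆ (mitochondrial potential), LysoTrackerRed (lysosomal potential) or propidium iodide (membrane permeability), then analyzed by flow cytometry.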
# [7] = system: COLO357; assay: Induction of F-actin expression in 3D culture of human Colo-357 cells at 1 uM measured after 48 hrs by propidium staining based flow cytometry; assay type: functional, cell-based
# How it was run: (§3)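 Spheroids on polyHEMA exposed to 1 µM for 48 h, trypsinized, permeabilized, stained with anti-tubulin antibody and phalloidin-AlexaFluor488 for F-actin, and analyzed by flow cytometry.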
# [8] = system: MIA PaCa-2; assay: Induction of cell membrane permeability in 3D culture of human MIAPaCa2 cells at 1 uM measured after 48 hrs by propidium iodide staining based flow cytometry; assay type: functional; how it was run: as §2
# [9] = system: COLO357; assay: Induction of lysosomal membrane hyperpolarization in 3D culture of human Colo-357 cells at 1 uM measured after 48 hrs by LysoTrackRed dye based flow cytometry; assay type: functional, cell-based; how it was run: as §2
# [10] = system: COLO357; assay: Induction of apoptosis in 2D culture of human Colo-357 cells assessed as accumulation at G2/M phase at 1 uM measured after 72 hrs by propidium iodide staining based flow cytometry; assay type: functional, cell-based
# How it was run: (§4)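 Cultures (2D or polyHEMA spheroids) exposed to 1 µM for 72 h. Cells trypsinized, washed in ice-cold PBS, fixed in 70% ethanol for 2 h at −20 °C, stained with propidium iodide 50 µg/ml plus […] 10 µg/ml. Flow cytometry with 2000 events. Phase distribution gated on dot plots; apoptotic cells excluded in 3D histograms.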
# [11] = system: COLO357; assay: Induction of apoptosis in 3D culture of human Colo-357 cells assessed as accumulation at G2/M phase at 1 uM measured after 72 hrs by propidium iodide staining based flow cytometry; assay type: functional, cell-based; how it was run: as §4
# [12] = system: COLO357; assay: Induction of beta-tubulin expression in human Colo-357 cells at 1 uM measured after 24 hrs by Hoechst 33342 staining based confocal microscopic analysis; assay type: functional, cell-based
# How it was run: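 Colo-357 in 2D exposed to 1 µM for 24 h, fixed, then stained with anti-β-tubulin antibody (red) and Hoechst 33342. Confocal imaging; mean fluorescence intensity from red pixel counts over several fields; significance taken at p<0.05.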
# [13] = system: COLO357; assay: Disruption of mitotic spindle in human Colo-357 cells at 1 uM measured after 72 hrs by Hoechst 33342 staining based confocal microscopic analysis; assay type: functional, cell-based
# [14] = system: EA.hy 926; assay: Cytotoxicity against 3D culture of human EAhy926 cells up to 10000 nM measured after 72 hrs by MTT assay; assay type: cell-based; details: ea.hy 926, 72 h
# How it was run: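 Spheroids formed on polyHEMA-coated plates before drug addition, then handled like 2D MTT: dilutions from 20 µM to 0.1 nM, 72 h exposure, MTT for the final 6 h, DMSO solubilization, OD at 540 nm. Inhibition index = 1 − OD(exp)/OD(control); IC50 read at the 50% cutoff.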
# [15] = system: COLO357; assay: Induction of total tubulin expression in 3D culture of human Colo-357 cells measured after 48 hrs by propidium iodide staining based flow cytometry; assay type: functional, cell-based; how it was run: as §3
# [16] = system: PANC-1; assay: Disruption of preformed spheroids in human PANC1 cells at 1 uM measured after 48 hrs by propidium staining based flow cytometry; assay type: functional, cell-based
# [17] = system: COLO357; assay: Disruption of preformed spheroids in human Colo-357 cells at 1 uM measured after 48 hrs by propidium staining based flow cytometry; assay type: functional, cell-based
# [18] = system: MIA PaCa-2; assay: Induction of mitochondrial membrane hyperpolarization in 3D culture of human MIAPaCa2 cells at 1 uM measured after 48 hrs by DiOC6 dye based flow cytometry; assay type: functional, cell-based; how it was run: as §2
# [19] = system: MIA PaCa-2; assay: Induction of apoptosis in 2D culture of human MIAPaCa2 cells assessed as accumulation at G2/M phase at 1 uM measured after 72 hrs by propidium iodide staining based flow cytometry; assay type: functional, cell-based
# [20] = system: COLO357; assay: Induction of mitochondrial membrane hyperpolarization in 3D culture of human Colo-357 cells at 1 uM measured after 48 hrs by DiOC6 dye based flow cytometry; assay type: functional, cell-based; how it was run: as §2
# [21] = system: MIA PaCa-2; assay: Disruption of preformed spheroids in human MIAPaCa2 cells at 1 uM measured after 48 hrs by propidium staining based flow cytometry; assay type: functional, cell-based
# [22] = system: COLO357; assay: Induction of beta-tubulin expression in human Colo-357 cells assessed as mean fluorescence intensity at 1 uM measured after 24 hrs by Hoechst 33342 staining based confocal microscopic analysis (reference value: 52 +/- 12); assay type: functional
# [23] = system: MIA PaCa-2; assay: Induction of F-actin expression in 3d culture of human MIAPaCa2 cells at 1 uM measured after 48 hrs by propidium staining based flow cytometry; assay type: functional, cell-based; how it was run: as §3
# [24] = system: COLO357; assay: Induction of cell membrane permeability in 3D culture of human Colo-357 cells at 1 uM measured after 48 hrs by propidium iodide staining based flow cytometry; assay type: functional; how it was run: as §2
# [25] = Cytotoxicity against 2D culture of human MSC measured after 72 hrs by MTT assay; assay type: cell-based; how it was run: as §1
# [26] = system: MIA PaCa-2; assay: Induction of apoptosis in 3D culture of human MIAPaCa2 cells assessed as accumulation at G2/M phase at 1 uM measured after 72 hrs by propidium iodide staining based flow cytometry; assay type: functional, cell-based; how it was run: as §4
# [27] = system: EA.hy 926; assay: Cytotoxicity against 2D culture of human EAhy926 cells measured after 72 hrs by MTT assay; assay type: cell-based; details: EA.hy 926, 72 h; how it was run: as §1
# [28] = system: HaCaT; assay: Cytotoxicity against 2D culture of human HaCaT cells measured after 72 hrs by MTT assay; assay type: cell-based; how it was run: as §1
Compound,IC50 [1] [nM],IC50 [2] [nM],IC50 [3] [nM],IC50 [4] [nM],IC50 [5] [nM],Activity [6],Activity [7],Activity [8],Activity [9],Activity [10],Activity [11],Activity [12],Activity [13],Activity [14],Activity [15],Activity [16],Activity [17],Activity [18],Activity [19],Activity [20],other results
COc1cc2c(c(OC)c1OC)-c1cc3cc(C(C)O)oc3cc1C(=O)CC2 (centres undefined),100,40,70,> 100,80,,,,,,,,,,,,,,,,
COc1cc2c(c(OC)c1OC)-c1ccc(OC)c(=O)cc1[C@@H](NC(C)=O)CC2 [COLCHICINE],160,400,80,160,80,Active,inactive,Active,Active,Active,Active,Active,Active,Non-Toxic,Active,Active,Active,Active,Active,Active,Activity [21]: Active; Flu intensity [22]: 74; Activity [23]: Active; Activity [24]: Active; IC50 [25]: > 800 nM; Activity [26]: Active; IC50 [27]: > 800 nM; IC50 [28]: 80 nM
COc1cc2c(c(OC)c1OC)-c1cc3cc(CO)oc3cc1C(O)CC2 (centres undefined),16,16,16,16,16,Active,Active,Active,Active,Active,Active,Active,Active,Non-Toxic,Active,Active,Active,Active,Active,Active,Activity [21]: Active; Flu intensity [22]: 110; Activity [23]: Active; Activity [24]: Active; IC50 [25]: > 800 nM; Activity [26]: Active; IC50 [27]: > 800 nM; IC50 [28]: 16 nM
COc1cc2c(c(OC)c1OC)-c1cc3cc(CCO)oc3cc1C(O)CC2 (centres undefined),> 400,400,400,> 400,400,,,,,,,,,,,,,,,,
COc1cc2c(c(OC)c1OC)-c1cc3cc(CO)oc3cc1C(=O)CC2,16,16,16,64,16,Active,inactive,Active,Active,Active,Active,Active,Active,Non-Toxic,Active,Active,Active,Active,Active,Active,Activity [21]: Active; Flu intensity [22]: 73; Activity [23]: Active; Activity [24]: Active; IC50 [25]: > 800 nM; Activity [26]: Active; IC50 [27]: > 800 nM; IC50 [28]: 16 nM
COc1cc2c(c(OC)c1OC)-c1cc3cc(COC(C)=O)oc3cc1C(=O)CC2,16,80,16,16,16,,,,,,,,,,,,,,,,
COc1cc2c(c(OC)c1OC)-c1cc3cc(C(C)O)oc3cc1C(O)CC2 (centres undefined),64,80,30,64,30,,,,,,,,,,,,,,,,
COc1cc2c(c(OC)c1OC)-c1cc3cc(CCO)oc3cc1C(=O)CC2,> 400,400,400,> 400,400,,,,,,,,,,,,,,,,
